Source: PubChem BioAssay
The source made the active and inactive calls.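 Rule for the calls, unless noted: active = compounds giving at least 50% inhibition in the cell-based MKP-3 phosphatase rescue imaging test; inactive = the rest.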

Columns and labels:
[1] = inhibitors of TNFa-induced NFkB p65 translocation, primary screen, imaging, HUVEC, MLSMR starter and 10KST1 sets (AID 438;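 active = inhibition above 20% together with a positive visual image hit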;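 note: compound added about 3h40 before a 20 min TNFalpha stimulation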;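 for inhibition: signal is the nuclear over cytoplasmic p65 intensity ratio per well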); conditions: HUVEC TNFa-induced p65 nuclear translocation; cell count: measured here: nuclei count (cytotoxicity indicator), at 2.08 µM; inhibition: at 2 µM, stronger effect = higher value, 0% TNFa-plus-vehicle, 100% no-TNFa wells
[2] = endothelial E-selectin expression blockers – imaging, HUVEC, immunofluorescence, MLSMR starter and 10KST1 sets, primary screen (AID 487;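 active = visually confirmed hit in the image check and inhibition above 20%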;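 for inhibition: signal is fraction of cell area covered by stained E-selectin grains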;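 for nuclei count: 100% = median nuclei count of all wells on the same plate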); conditions: HUVEC TNFalpha-induced E-selectin immunofluorescence imaging, at 2 µM; inhibition: stronger effect = higher value; nuclei count: measured here: cell number, toxicity
[3] = Primary imaging screen for DUSP6 inhibitors that restore phospho-Erk in transfected HeLa cells, chemical complementation (AID 609); conditions: HeLa MKP-3 transfected, phospho-Erk imaging KS statistic, at 10 µM, cells stimulated with TPA for 15 min;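 for inhibition: phospho-Erk level distribution per well compared with pooled transfected vehicle control wells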
[4] = target: Dual specificity protein phosphatase 6 (Homo sapiens) (UniProt Q16828); experiment: as above; conditions: HeLa MKP-3 transfected, phospho-Erk imaging KS statistic; at 10 µM; stronger effect = higher value; cells stimulated with TPA for 15 min
Chain of Dual specificity protein phosphatase 6 (Homo sapiens) (Q16828 whole entry, looked up): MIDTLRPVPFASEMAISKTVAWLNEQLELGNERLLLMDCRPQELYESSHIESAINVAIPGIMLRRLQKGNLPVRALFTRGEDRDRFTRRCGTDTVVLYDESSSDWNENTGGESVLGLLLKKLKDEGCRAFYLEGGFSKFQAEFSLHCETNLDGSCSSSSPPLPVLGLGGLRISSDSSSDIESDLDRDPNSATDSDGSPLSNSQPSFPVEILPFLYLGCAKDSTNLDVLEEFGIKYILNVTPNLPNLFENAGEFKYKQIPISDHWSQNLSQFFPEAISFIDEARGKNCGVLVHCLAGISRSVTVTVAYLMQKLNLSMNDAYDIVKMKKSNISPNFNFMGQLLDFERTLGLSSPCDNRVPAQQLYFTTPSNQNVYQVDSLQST

[5] = target: Voltage-gated potassium channel subunit beta-2 (Rattus norvegicus) (UniProt P62483); experiment: inhibitors of rat Kvbeta2 reductase activity – biochemical, NADPH fluorescence, primary screen (AID 622;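 active = fluorescence slope higher than the sample average by over 3 SD, cut at about -0.22 in these data, passing the limit was not always enough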;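 note: slope of raw intensity against log time taken from 70 to 1610 s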); conditions: recombinant KvBeta, 4-cyanobenzaldehyde reduction, at 10 µM, stronger effect = higher value
Chain of Voltage-gated potassium channel subunit beta-2 (Rattus norvegicus) (P62483 whole entry, looked up): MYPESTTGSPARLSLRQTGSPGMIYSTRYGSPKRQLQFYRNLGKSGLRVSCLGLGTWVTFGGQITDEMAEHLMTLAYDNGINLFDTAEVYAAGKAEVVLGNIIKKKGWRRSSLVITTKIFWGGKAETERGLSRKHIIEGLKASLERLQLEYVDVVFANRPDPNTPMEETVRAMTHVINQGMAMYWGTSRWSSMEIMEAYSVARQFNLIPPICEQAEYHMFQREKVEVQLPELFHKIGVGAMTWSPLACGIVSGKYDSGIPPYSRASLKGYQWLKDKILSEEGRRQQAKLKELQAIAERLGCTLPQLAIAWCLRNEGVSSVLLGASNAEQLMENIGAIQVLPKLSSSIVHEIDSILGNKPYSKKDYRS

[6] = target: Voltage-gated potassium channel subunit beta-2 (Rattus norvegicus) (UniProt P62483); experiment: enhancers of rat Kvbeta2 NADPH turnover – biochemical, NADPH fluorescence, primary screen (AID 623;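 active = NADPH fluorescence slope more negative than the mean of all samples by about 3 SD, 99.7% confidence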;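 note: fluorescence intensity change per second fitted from 20 to 320 s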); conditions: Recombinant KvBeta, NADPH fluorescence decrease slope, 10 min; at 10 µM; stronger effect = lower value
[7] = target: Alpha-2C adrenergic receptor (Homo sapiens) (UniProt P18825); experiment: compounds altering alpha2C-coupled GIRK flux – cell-based, HEK293 alpha2C/GIRK1/2, thallium flux, primary screen (AID 624;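 active = fluorescence slope after compound addition differing from the mean of all screened samples at 99.7% confidence, in either direction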;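 note: slope of fluorescence ratio to pre-addition baseline per second over 15 to 24 s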); conditions: thallium flux BTC fluorescence, at 10 µM, actives lie on both sides
Chain of Alpha-2C adrenergic receptor (Homo sapiens) (P18825 whole entry, looked up): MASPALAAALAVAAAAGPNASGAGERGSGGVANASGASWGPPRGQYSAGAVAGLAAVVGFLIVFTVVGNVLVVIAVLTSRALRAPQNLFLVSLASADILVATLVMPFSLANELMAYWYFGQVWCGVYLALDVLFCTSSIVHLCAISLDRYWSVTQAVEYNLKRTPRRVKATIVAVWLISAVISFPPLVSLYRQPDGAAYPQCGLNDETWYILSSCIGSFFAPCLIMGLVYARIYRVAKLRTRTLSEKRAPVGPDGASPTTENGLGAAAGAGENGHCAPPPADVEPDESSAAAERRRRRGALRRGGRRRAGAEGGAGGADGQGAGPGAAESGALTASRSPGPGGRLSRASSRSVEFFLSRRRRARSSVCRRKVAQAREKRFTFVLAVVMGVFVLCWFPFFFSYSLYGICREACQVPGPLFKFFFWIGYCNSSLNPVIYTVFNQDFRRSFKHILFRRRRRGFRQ

[8] = loss of swimming-algae plug formation – whole organism, Chlamydomonas reinhardtii, WT vs cilia-less mutant, absorbance, 96-well, primary screen (AID 463189;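 active = inhibition at or above 50% relative to wild type and mutant plate controls; inactive = inhibition below 50%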;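 note: 0% = wild type cc124 cells in DMSO and 100% = ciliumless bld1 mutant cells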); conditions: Chlamydomonas reinhardtii gravitaxis, OD600 absorbance, 2 days; at 10 µM; stronger effect = higher value
[9] = inhibitors of larval lipid processing in zebrafish, primary screen, whole organism, PED6 fluorescence, gall bladder and intestine (AID 686;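 active = a full or partial loss of lipid-probe fluorescence in the fish gall bladder, intestine or both, judged by eye; inactive = no fluorescence loss, or compound toxic to the fish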;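 note: larvae 5 to 7 days old with five fish per well; signal comes from phospholipase A2 cleavage of quenched PED6 carried via bile; overnight exposure to compound and PED6 before scoring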); conditions: Zebrafish larvae PED6 lipid processing, fluorescence scoring; screened at 20 µM (by protocol)
Summary of the method: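 Also added: quenched phospholipase substrate PED6, 100 nM final, ingested by larvae; System: zebrafish larvae, 5-7 d; Quantity: 5 larvae per well; Compound: 20 µM single dose; Schedule: overnight compound and PED6 incubation; Read-out: visual per-well fluorescence inhibition score; Measured by: By-eye fluorescence microscopy; Medium: E3.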

[10] = measured here: cell density z-score
[11] = measured here: nuclear c-Myc green intensity z-score
[12] = measured here: nuclear pErk red intensity z-score, stronger effect = higher value

SMILES	cell count [1]	inhibition [1]	inhibition [2]	nuclei count [2] [%]	z-score [3, 10]	z-score [3, 11]	z-score [3, 12]	inhibition [4]	fluorescence slope [5]	NADPH fluorescence slope [6]	slope [7]	inhibition [8]	outcome [9]
C=C1C2(C(=O)Nc3nccs3)CCC(C2)C1(C)C (configuration not stated)	357	-0.5% (inactive)	-34.7% (inactive)	138	-1.77	1.86	0.223	-3.5% (inactive)	-0.4 (inactive)	-0.000131 (inactive)	0.00676 (inactive)	0.99% (inactive)	
C=CCOc1nc(-c2ccncc2)nc2ccccc12	345	4.5% (inactive)	-73.4% (inactive)	130	0.583	-0.0101	-0.88	16.1% (inactive)	-0.491 (inactive)	-3.3e-05 (inactive)	0.00589 (inactive)	79.7% (active)	
Cc1ccc(N2C(=O)C3ON(c4ccccc4)C(c4ccncc4)C3C2=O)cc1 (configuration not stated)	381	1.9% (inactive)	-70.5% (inactive)	142	-0.368	-0.198	0.0354	-8.76% (inactive)	-0.416 (inactive)	-0.000456 (active)	0.0052 (inactive)	12.5% (inactive)	
COc1cc(C2C(C(=O)c3cccs3)=C(O)C(=O)N2c2cc(C)on2)ccc1O (configuration not stated)	340	4.6% (inactive)	-93.3% (inactive)	155	0.402	-0.247	-0.385	-10.5% (inactive)	-0.43 (inactive)	-0.000162 (inactive)	0.00517 (inactive)	-10.7% (inactive)	
CCN(CC)CCn1c(O)c(N=O)c2ccccc21	314	-11.6% (inactive)	-9% (inactive)	111	-0.589	-0.252	0.221	21% (inactive)	-0.482 (inactive)	-3.1e-05 (inactive)	0.00988 (inactive)	0.498% (inactive)	
Cc1cccc(C)c1N1C(=O)C2ON(c3ccccc3)C(c3ccncc3)C2C1=O (configuration not stated)	382	-1.4% (inactive)	-151% (inactive)	141	1.05	0.0518	-0.286	-1.75% (inactive)	-0.442 (inactive)	-0.000159 (inactive)	0.00363 (inactive)	-6.35% (inactive)	
COc1cccc(C2C(C(=O)c3cccs3)=C(O)C(=O)N2c2cc(C)on2)c1 (configuration not stated)	316	-1.9% (inactive)	-91.3% (inactive)	148	-0.295	-1.2	1.95	-7.01% (inactive)	-0.427 (inactive)	-0.000129 (inactive)	0.00539 (inactive)	-2.3% (inactive)	
CCOC(=O)N1CCN(/C=C(\C#N)c2nc3ccccc3s2)CC1	357	-3.2% (inactive)	-5.3% (inactive)	136	1.93	0.746	-0.877	7.01% (inactive)	-0.404 (inactive)	-0.000116 (inactive)	0.0139 (inactive)	-8.84% (inactive)	
CC12CCC(C(=O)N(CCC#N)CCC#N)(CC1=O)C2(C)C (configuration not stated)	311	21.3% (inactive)	-9% (inactive)	92.1	-0.914	1.07	1.43	-12.3% (inactive)	-0.505 (inactive)	-9.3e-05 (inactive)	0.00706 (inactive)	20.6% (inactive)	
CC1CCCCN1C(=O)C12CCC(C)(/C(=N/O)C1)C2(C)C (configuration not stated)	333	-6.9% (inactive)	-75.4% (inactive)	141	-1.18	2.22	1.3	5.26% (inactive)	-0.407 (inactive)	-0.000148 (inactive)	0.00568 (inactive)	-7.07% (inactive)	
CC(C)Cc1nc2n[nH]c(N)c2c2c1CCC2	325	-3.7% (inactive)	-87.6% (inactive)	149	0.414	-0.778	-0.647	-1.75% (inactive)	-0.43 (inactive)	-8.3e-05 (inactive)	0.0075 (inactive)	8.43% (inactive)	
COc1ccc(/C(O)=C2/C(=O)C(=O)N(CCN3CCOCC3)C2c2ccccn2)cc1OC (configuration not stated)	409	-7.4% (inactive)	-125% (inactive)	158	1.75	-1.41	1.12	15.8% (inactive)	-0.419 (inactive)	-9.3e-05 (inactive)	0.00847 (inactive)	6.74% (inactive)	
CCCCc1cc(=O)oc2c(CN(C)C)c(O)c(Cl)cc12	409	-5.1% (inactive)	-156% (inactive)	164	-0.211	-0.0215	0.835	-5.26% (inactive)	-0.163 (inactive)	2.2e-05 (inactive)	0.0046 (inactive)	0.735% (inactive)	
c1ccc2c(NCC3CCCO3)nc(-c3ccncc3)nc2c1 (configuration not stated)	296	1.9% (inactive)	-260% (inactive)	134	0.349	-0.718	-1.13	1.48% (inactive)	-0.516 (inactive)	-3.7e-05 (inactive)	0.00585 (inactive)	141% (active)	
CCO/C(C)=N/n1c2nc3ccccc3nc2c2c(=O)n(CC(C)C)c(C)nc21	369	1.4% (inactive)	-12.8% (inactive)	145	-0.809	0.23	0.00332	14% (inactive)	-0.438 (inactive)	-6e-05 (inactive)	0.00351 (inactive)	9.95% (inactive)	
CCCc1cc(=O)oc2c(CN3CCCC3)c(O)c(Cl)cc12	371	-2.3% (inactive)	-95.9% (inactive)	144	0.942	-0.732	0.231	22.8% (inactive)	-0.172 (inactive)	-2.5e-06 (inactive)	0.00449 (inactive)	-0.278% (inactive)	
Cc1cccc(N(Cc2cc3ccccc3[nH]c2=O)C(=O)c2ccco2)c1C	391	-8.8% (inactive)	-117% (inactive)	150	0.27	-0.684	-0.0595	12.3% (inactive)	-0.439 (inactive)	-0.000168 (inactive)	0.00782 (inactive)	22.4% (inactive)	
COc1ccc(N/C=C(\C#N)c2nc3ccccc3n2C)c(OC)c1	367	-0.5% (inactive)	-18% (inactive)	138	-0.0541	-0.725	2.53	1.75% (inactive)	-0.426 (inactive)	-0.000158 (inactive)	0.00463 (inactive)	1.37% (inactive)	
CC1(C)CC(=O)C2=C(C1)Oc1nc3ccccc3cc1C2C(C#N)C#N (configuration not stated)	373	-3.7% (inactive)	-108% (inactive)	134	-0.147	-0.642	-1.04	-12.3% (inactive)	-0.414 (inactive)	-0.000128 (inactive)	0.00783 (inactive)	26.7% (inactive)	
O=C1CC(N(O)C2CC(=O)N(Cc3ccccc3)C2=O)C(=O)N1Cc1ccccc1 (configuration not stated)	269	-16.2% (inactive)	-15% (inactive)	88.9	-0.0667	1.6	-0.253	3.5% (inactive)	-0.433 (inactive)	-5.6e-06 (inactive)	0.0039 (inactive)	13.4% (inactive)	
O=C(NCCCn1ccnc1)C(Cc1ccccc1)N1C(=O)c2ccccc2C1=O (configuration not stated)	340	-6.9% (inactive)	-73.9% (inactive)	125	0.63	-0.478	-0.334	1.6e-07% (inactive)	-0.46 (inactive)	-0.000126 (inactive)	0.00809 (inactive)	3.02% (inactive)	
CCCc1cc(=O)oc2c(CN3CCN(C)CC3)c(O)c(Cl)cc12	332	1.4% (inactive)	4.8% (inactive)	163	1.29	-0.833	-1.37	1.6e-07% (inactive)	-0.229 (inactive)	-1.7e-05 (inactive)	0.00587 (inactive)	-8.3% (inactive)	
CCOc1cc2nc(-c3ccc(OC)c(OC)c3)nc(N3CCOCC3)c2cc1OC	497	-26.2% (inactive)	-85% (inactive)	151	-0.0989	-1.76	-2.63	20.9% (inactive)	-0.455 (inactive)	-1.4e-05 (inactive)	0.00555 (inactive)	84.6% (active)	inactive; toxic
Cn1c(NCc2ccco2)nc2c1c(=O)n(Cc1ccc(Cl)c(Cl)c1)c(=O)n2C	615	-3.6% (inactive)	-47.4% (inactive)	147	-0.044	0.293	1.11	-1.12% (inactive)	-0.511 (inactive)	-6.1e-05 (inactive)	0.00544 (inactive)	48.3% (inactive)	inactive
CCOC(=O)CNS(=O)(=O)c1cc(-c2nn(C)c(=O)c3ccccc23)ccc1C	560	-1.9% (inactive)	45.7% (inactive)	144	1.99	-1.09	-0.809	8.76% (inactive)	-0.385 (inactive)	-1.9e-05 (inactive)	0.00449 (inactive)	-1.44% (inactive)	inactive
CC1(C)CN(O)CCN1O	325	-5.3% (inactive)	-130% (inactive)	104	-0.173	-0.721	-0.0914	-10.1% (inactive)	-0.452 (inactive)	-1.8e-06 (inactive)	0.00611 (inactive)	12% (inactive)	inactive
CC1(C)Cc2c(C#N)c(N3CCOCC3)nc(-c3ccccc3)c2CO1	600	-14.3% (inactive)	-25.8% (inactive)	109	-0.0371	-0.989	0.333	3.66% (inactive)	-0.424 (inactive)	-7.6e-05 (inactive)	0.0042 (inactive)	-17.1% (inactive)	inactive
COc1cc(C)nc(Oc2ccc(=O)n(C)n2)n1	616	-10.3% (inactive)	13.1% (inactive)	188	0.099	-0.292	0.697	-8.95% (inactive)	-0.38 (inactive)	-2.2e-05 (inactive)	0.00541 (inactive)	3.29% (inactive)	inactive
